High-throughput results deposited in PubChem BioAssay by Johns Hopkins Ion Channel Center.
KCNK9 inh – blocks the human KCNK9 two-pore domain potassium channel | HEK293 KCNK9, FluxOR thallium flux fluorescence; hits give low values | AID 488922 | 310,000 tested, 1.2% active | B-score at 10 µM | Q9NPC2;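 active = ratio B-score over 3 SD below the library mean, with starting fluorescence within 5 SD of its mean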;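 note: negative B-score means less thallium flux so channel inhibition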
Target sequence (Q9NPC2 whole entry, looked up, the tested form may be a part): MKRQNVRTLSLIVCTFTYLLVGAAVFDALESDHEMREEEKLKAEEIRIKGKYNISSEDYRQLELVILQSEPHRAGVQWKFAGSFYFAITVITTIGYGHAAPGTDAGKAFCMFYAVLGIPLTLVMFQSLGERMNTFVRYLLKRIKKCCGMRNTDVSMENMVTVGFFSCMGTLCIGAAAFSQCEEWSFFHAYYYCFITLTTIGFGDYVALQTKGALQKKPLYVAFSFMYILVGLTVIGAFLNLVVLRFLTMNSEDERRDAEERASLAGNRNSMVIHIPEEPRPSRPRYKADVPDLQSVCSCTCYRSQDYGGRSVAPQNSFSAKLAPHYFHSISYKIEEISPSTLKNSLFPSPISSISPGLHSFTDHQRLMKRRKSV
Kir21 inh – inhibitors of mouse Kir2.1 inward-rectifier potassium channel | P35561 | HEK293-Kir2.1, FluxOR thallium flux fluorescence; hits give low values | B-score at 10 µM | 310,000 tested, 0.85% active | AID 1672;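 active = fluorescence ratio B-score at or below minus 3 SD of library scores, with starting-brightness B-score within 2 SD, cut at about -4.2 in these data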;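 note: channel flux triggered by added potassium and thallium sulfate stimulus; B-score of peak minus minimum fluorescence over baseline after thallium stimulus; more negative B-score means stronger Kir2.1 block with less thallium influx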
KCNK3 block – human KCNK3 channel inhibition, primary screen; O14649; CHO-KCNK3 thallium flux, FluxOR fluorescence; hits give low values; B-score at 10 µM; 340,000 tested, 0.84% active; AID 602410;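 active = B-score under library mean minus 4 SD, starting fluorescence ratio at most library mean plus 5 SD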;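 note: more negative B-score means stronger inhibition of thallium flux through KCNK3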
KCNQ1 pot – potentiates or activates the human KCNQ1 potassium channel | P51787 | CHO-K1 KCNQ1, thallium flux FluxOR fluorescence; hits give high values | B-score at 10 µM | 310,000 tested, 0.35% active | AID 2648;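 active = fluorescence ratio B-score, a plate-corrected score, at least three library SD, with initial intensity B-score within 5 SD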
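assay system = CHO-K1 cells stably expressing KCNQ1 | medium = assay buffer, equal DMSO in all wells | timing = 37 °C overnight plating, 90-min dark dye load, 20-min compound pretreatment | measured by = kinetic FluxOR thallium fluorescence, 10-s 1-Hz baseline, 110-s post-stimulus read | measure = fluorescence change relative to baseline, converted to B score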
hERG rescue – hERG (human) protection from proarrhythmic block; CHO-hERG, FluxOR thallium flux, dofetilide IC70 present; activation (rescue from dofetilide block), less the hit threshold, % at 10 µM; 310,000 tested, 0.51% active;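 active = activation above the mean of controls blocked by dofetilide plus 5 SD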;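 note: thallium influx through hERG after potassium depolarization seen as dye fluorescence rise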
KCNQ1 block – inhibitors of human KCNQ1 potassium channel; P51787; CHO-K1 KCNQ1, FluxOR thallium flux fluorescence; hits give high values; B-score at 10 µM; 310,000 tested, 1.3% active; AID 2642;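 active = compounds whose thallium flux B-score, printed positive for inhibition, exceeds three library SD while starting fluorescence stays within three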;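 note: channel opened by potassium depolarization with thallium stimulus after 20 min compound exposure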
KCNK9 block conf – human KCNK9 inhibitor confirmation. shares compounds with KCNK9 inh. HEK293 KCNK9 cells, FluxOR thallium flux fluorescence. inhibition, % at 10 µM. 4,900 tested, 43% active;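 active = thallium signal inhibited by more than 5 SD of the compound-free buffer control wells, on both duplicate plates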;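 note: 0% = assay buffer control wells without compound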
Kir2-1 spec – selectivity of KCNK9 modulators against mouse Kir2.1; shares compounds with KCNK9 inh; Kir2.1 cells, FluxOR thallium flux fluorescence; inhibition, % at 10 µM; 4,900 tested, 4% active;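 active = thallium signal drop more than 5 SD beyond the mean of the no-compound control wells, seen in both duplicate plates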;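 note: signal is fluorescence rise after thallium addition divided by baseline fluorescence; plate controls were assay buffer only for no effect and full block by chlorpromazine control for full effect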
HEK293 Tl ctr – second check of KCNK9 modulator effects in non-induced HEK293 cells; shares compounds with KCNK9 inh; FluxOR thallium flux; inhibition, % at 10 µM; 4,900 tested, 40% active; AID 492997;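 active = thallium signal drop beyond 5 SD of the untreated control mean, on both duplicate plates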;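 note: plate controls were buffer only IC0 wells for no effect and SID17386958 at its maximal inhibitory level for full effect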
* = called active by the depositor; i = inactive; x = no result shown. Compounds with a hit are over-represented: about 3.7% of the library has one in this group of screens.

SMILES | KCNK9 inh | Kir21 inh | KCNK3 block | KCNQ1 pot | hERG rescue | KCNQ1 block | KCNK9 block conf | Kir2-1 spec | HEK293 Tl ctr
CCCCCCCc1c(C#N)c(N)[nH]c(=S)c1C#N | i | 0.1 | i | i | -18.9 | 7* | i | i | i
CC(=O)Nc1ccc(S(=O)(=O)N2CCN(c3cc(C)nc4ccccc34)CC2)cc1 | i | 2.96 | i | i | -6.3 | i | x | x | x
Fc1ccccc1N1CCN(Cc2nc(-c3ccccc3)no2)CC1 | i | 1.66 | i | i | -12.7 | i | i | i | i
CCCCNC(=O)CSc1nnc(-c2cccc(S(=O)(=O)N3CCOCC3)c2)o1 | x | x | i | x | x | x | x | x | x
CN(C)/C=C(/C#N)C(=O)c1cccc(Oc2ccc(C(C)(C)C)cc2)c1 | i | 0.47 | i | i | -11.3 | i | i | i | 42.0%*
COc1cc(NC(=O)c2ccc(C(=O)c3ccccc3)cc2)cc(OC)c1OC | i | 0.94 | i | i | -4.9 | i | x | x | x
COc1ccccc1C1CCN(C(=O)C2CCCCC2)CC1 | i | -1.07 | i | i | -5.5 | i | x | x | x
O=C(N/N=C/c1cc(Cl)cc([N+](=O)[O-])c1O)c1cc(-c2ccccn2)nc2ccccc12 | i | 1.39 | i | i | -17.6 | i | i | i | 28.0%*
CCOC(=O)CCS(=O)(=O)c1nc(-c2ccccc2)cc(C(F)(F)F)n1 | i | -3.05 | i | i | -15.3 | i | x | x | x
O=C(O)c1ccccc1C(=O)Nc1ccc(Oc2ccc3ccccc3c2)cc1 | i | -0.57 | i | i | -2.2 | i | i | i | i
COc1cc(OC)nc(Oc2ccccc2C(=O)Oc2cccc(C)c2)n1 | -9.5* | -0.27 | i | i | -0.2 | i | 34.5%* | i | 36.0%*
CCc1ccccc1N1C(=O)CC(Sc2nccc(C)n2)C1=O (stereo not drawn) | i | -1.49 | i | i | -6.0 | i | i | i | i
O=C(COC(=O)c1ccc(F)cc1Cl)NC1CCCCCCC1 | x | x | i | x | x | x | x | x | x
Cc1cccc(NC(=O)CNC(=O)COc2cccnc2[N+](=O)[O-])c1C | x | x | i | x | x | x | x | x | x
CC(=O)N1N=C(c2ccc(C)cc2)OC1c1ccc(C)cc1 (stereo not drawn) | i | -0.42 | i | i | -7.2 | i | x | x | x
O=C1c2ccccc2C(=O)N1Cc1nc(-c2ccccc2)no1 | i | -0.39 | i | i | -8.1 | i | i | i | i
O=C(NCc1ccccc1)c1onc(CSc2ccc(Cl)cc2)c1C(=O)NCC1CC1 | i | 0.85 | i | i | -9.7 | i | i | i | i
CCCOC(=O)Cn1cnc2scc(-c3ccc(OC)cc3)c2c1=O | i | 0.52 | i | i | -7.2 | i | i | i | i
COC(=O)c1ccccc1NC(=O)CCC(=O)N1CC(C)Oc2ccc(C)cc21 (stereo not drawn) | i | -0.18 | i | i | -14.1 | i | i | i | i
c1ccc(CSc2nnc(-c3sccc3-n3cccc3)o2)cc1 | -8.27* | 1.11 | i | i | -10.0 | i | i | i | 35.0%*
CN1C(C(=O)Nc2cccc(O)c2)=CC(c2ccco2)=NS1(=O)=O | i | -0.18 | i | i | -6.4 | i | x | x | x
COc1ccc(C(=O)NNC(=S)NC(=O)c2ccc(Cl)cc2)cc1 | i | 1.43 | i | i | -9.0 | i | x | x | x
Cc1[nH][nH]c(=O)c1C(c1ccc(-c2ccc(Cl)c(Cl)c2)o1)c1c(C)[nH][nH]c1=O | i | -3.61 | i | 10* | -8.3 | i | i | i | i
O=C(CC(c1ccccc1)c1ccccc1O)NCCc1ccccc1 (stereo not drawn) | i | -1.03 | i | i | -7.8 | i | x | x | x
COC(=O)CCCC(=O)NCC1(N(C)Cc2ccccc2)Cc2ccccc2C1 | i | 0.02 | i | i | -6.2 | i | x | x | x
SMILES | KCNK9 inh | Kir21 inh | KCNK3 block | KCNQ1 pot | hERG rescue | KCNQ1 block | KCNK9 block conf | Kir2-1 spec | HEK293 Tl ctr
COc1ccc(Br)cc1CSC(=N)N | i | -0.23 | i | i | -8.8 | i | x | x | x
COC(=O)c1ccc(COc2ccccc2/C=C/C(=O)c2ccc(OCC(=O)O)cc2)cc1 | i | 1.03 | i | i | -10.4 | i | x | x | x
COc1ccc(OCC(=O)NC(=S)Nc2ccccc2F)cc1 | i | 0.03 | i | i | -1.6 | i | i | i | i
Cc1ccc(OCC(=O)c2ccc3c(c2)CCCC3)cc1C | i | 1.14 | i | i | -3.5 | i | i | i | i
O=C(/C=C/c1ccccc1)NC(NC(=S)Nc1ccc(Cl)cc1Cl)C(Cl)(Cl)Cl (stereo not drawn) | i | -0.25 | i | i | -12.8 | i | i | i | i
O=C(NN1C(=O)C2C(c3ccccc3)C=CC(c3ccccc3)C2C1=O)c1cccc(Br)c1 (stereo not drawn) | -11.7* | 0.66 | i | i | 11.0* | i | 62.5%* | i | 37.0%*
CC(C)c1ccc(NC(=O)c2cccc(Br)c2)cc1 | -8.76* | -0.09 | i | i | -8.0 | i | 38.5%* | i | i
Cc1ccc(S(=O)(=O)N2CCCCC2)cc1NC(=O)CSc1nc(N)cc(=O)[nH]1 | x | x | i | x | x | x | x | x | x
Cn1c(SCC(=O)N2c3ccccc3Sc3ccc(Cl)cc32)nnc1-c1ccco1 | x | x | i | x | x | x | x | x | x
Cn1c(C(=O)N2CCN(c3cccc(C(F)(F)F)c3)CC2)cc2sccc21 | i | 1.87 | i | i | -13.9 | i | i | i | i
CCCOc1cccc(C(=O)NC(=S)Nc2cccc(C(F)(F)F)c2)c1 | i | -0.14 | i | i | -2.8 | i | i | i | i
COc1ccc(C(=O)C2CCCN(C(=O)c3noc4c3CCCC4)C2)cc1F (stereo not drawn) | i | -0.36 | i | i | 0.2 | i | i | i | i
Cn1c(=S)n(CCC(=O)O)c2ccccc21 | i | 1.06 | i | i | -8.1 | i | x | x | x
COc1ccc(C(=O)C[n+]2cc(-c3ccc(OC)cc3)n3c2CCCC3)cc1 | i | -0.08 | i | i | -4.6 | i | x | x | x
COc1ccccc1OCCSc1nnnn1-c1ccc(C)cc1 | i | -0.08 | i | i | -8.6 | i | i | i | i
